From PubChem BioAssay
Beta cell apopt – beta cell apoptosis inhibition. AID 435005. INS-1E cytokine-induced death, ATP luminescence, 48 h; percent of positive-control rescue, neutral wells zero. actives 0.8% (n = 300,000). protection from apoptosis, % (no concentration beside the values);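 active = Every replicate reaches about 75%, or at least half do and their mean reaches it too, limit read from the data; inconclusive = At least half of replicates reach the limit but their mean does not; inactive = Under half of replicates reach the limit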;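 also: higher means more ATP so stronger rescue from cytokine killing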
Calb FLC – C. albicans growth modulation with fluconazole | growth inhibition, % (concentration not given with the values) | C. albicans CaCi-2 (fluconazole-resistant clinical isolate) + fluconazole, Alamar Blue growth, 48 h | actives 0.57% (n = 300,000) | AID 1979;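 active = growth inhibition above about 58% in most replicates, limit read from the data, passing the limit was not always enough; inconclusive = exactly half the replicates above a set limit; inactive = most replicates below a set limit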;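 also: all wells also contain fluconazole at 8 µg/ml as a sub-toxic cotreatment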
Mdm2 MdmX PPI – disrupts the human Mdm2-MdmX interaction; SaOS-2 split-luciferase Mdm2/MdmX complementation, luminescence; inhibition, % at 8 µM; actives 3% (n = 330,000);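 active = inhibition of at least 50% at 8 µM in the primary screen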
Target sequence (O15151 whole entry, looked up): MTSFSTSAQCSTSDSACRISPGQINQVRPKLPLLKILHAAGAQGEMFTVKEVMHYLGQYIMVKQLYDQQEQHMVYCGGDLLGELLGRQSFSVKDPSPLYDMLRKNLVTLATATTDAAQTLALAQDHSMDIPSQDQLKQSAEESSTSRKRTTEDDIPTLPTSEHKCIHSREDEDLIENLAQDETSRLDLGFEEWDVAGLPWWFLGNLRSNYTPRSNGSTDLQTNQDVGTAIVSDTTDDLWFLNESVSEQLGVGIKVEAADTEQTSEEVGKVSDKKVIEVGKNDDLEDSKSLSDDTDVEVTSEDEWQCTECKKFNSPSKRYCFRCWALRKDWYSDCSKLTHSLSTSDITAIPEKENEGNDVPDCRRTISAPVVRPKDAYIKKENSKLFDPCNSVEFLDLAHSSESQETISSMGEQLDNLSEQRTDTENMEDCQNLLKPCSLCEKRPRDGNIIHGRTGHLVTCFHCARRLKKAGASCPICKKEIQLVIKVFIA
Target sequence (Q00987 whole entry, looked up): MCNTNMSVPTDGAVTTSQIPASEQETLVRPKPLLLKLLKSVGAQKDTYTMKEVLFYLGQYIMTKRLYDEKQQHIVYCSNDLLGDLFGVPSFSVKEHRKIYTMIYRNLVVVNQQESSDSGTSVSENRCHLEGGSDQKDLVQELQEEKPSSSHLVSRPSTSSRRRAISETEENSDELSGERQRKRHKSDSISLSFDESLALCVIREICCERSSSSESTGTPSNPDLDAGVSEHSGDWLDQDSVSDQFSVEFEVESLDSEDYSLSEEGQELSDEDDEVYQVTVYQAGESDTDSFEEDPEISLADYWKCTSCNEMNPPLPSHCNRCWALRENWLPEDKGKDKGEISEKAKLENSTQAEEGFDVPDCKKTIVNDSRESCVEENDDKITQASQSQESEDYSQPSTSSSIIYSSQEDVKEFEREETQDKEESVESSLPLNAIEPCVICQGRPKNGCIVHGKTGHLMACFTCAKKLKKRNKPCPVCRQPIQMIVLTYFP
CSC inhib – blocks cancer stem cells. AID 2717. actives 1.1% (n = 300,000). inhibition, % at 7.5 µM. cancer stem cell-like cells viability, luminescence; in the data active = inhibition above about 75%; inconclusive = no clear call, values can overlap the other calls; tested in HMLE shEcad cells
SKKanGAS inh – blocks kanamycin growth of S. pyogenes SKKanGAS strain. BacTiter-Glo, 6 h. inhibition, % at 7.5 µM. actives 1.3% (n = 300,000). AID 1662;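 active = mean replicate score, as percent of positive control median, at least 50; inconclusive = mean below 50 but one replicate at or above 50; inactive = mean and every replicate below 50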;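 also: strain carries kanamycin resistance gene driven by streptokinase promoter and grows in 40 µg/ml kanamycin; loss of luminescence reflects streptokinase promoter inhibition or plain growth inhibition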
T cruzi inh – T. cruzi replication inhibition; T. cruzi beta-gal in NIH3T3, luminescence, 90 h; inhibition, % (concentration not given with the values); actives 1.4% (n = 300,000);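 active = mean inhibition across valid replicates above about 55%, limit read from the data; inconclusive = mean below that limit but half or more replicates reach it; inactive = mean below it, under half of replicates reach it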;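 also: signal also drops with host cell toxicity which is not excluded here; higher percent means less beta-gal luminescence so fewer parasites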
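Read-out: Parasite load inhibition, % | Test system: Mouse NIH/3T3 fibroblasts infected with β-gal-expressing T. cruzi Tulahuen C4 | Amount: 5,000 cells/well | Medium: DMEM, 2% fetal bovine serum | Signal: GalScreen β-gal luminescence, detergent lysis, 60 min | Timing: 3 h attach, ≥90 h co-culture | Also added: Tulahuen C4 trypomastigotes, 5000/well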
Mdm2-MdmX conf – confirmation of human Mdm2/MdmX interaction inhibitors. shares compounds with Mdm2 MdmX PPI. inhibition, % at 8 µM. Mdm2-MdmX binding, luminescent assay. actives 55% (n = 10,000). AID 489028; in the data active = inhibition above about 40%
Full FLuc ctr – counter-screen for Mdm2/MdmX inhibitors: full-length luciferase | shares compounds with Mdm2 MdmX PPI | SaOS-2 full-length luciferase counterscreen, luminescence | inhibition, % at 8 µM | actives 77% (n = 6,200);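 active = mean inhibition at 8 µM reaching about 37%, which flags the compound as non-specific, limit read from the data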;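 also: p53-null SaOS-2 cells with luciferase driven by a doxycycline-inducible promoter; compound on cells about two nights before reading with doxycycline added after day one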
Of the large screens only hits and unclear results are named; the others gave an inactive call (follow-up assays come after a bar, where shown). Compounds with a hit are over-represented: about 5.7% of the library has one in this group of screens.

O=C(Cc1ccc(Cl)cc1)Nc1ccc(-c2nnc(-c3ccco3)o2)cc1	Mdm2 MdmX PPI 54 | Mdm2-MdmX conf inactive
COc1cc(Cl)c(C)cc1NC(=S)NN	Calb FLC inconclusive
Cc1c(/C=N/NC(=O)c2cccs2)c2ccccc2n1Cc1ccccc1Cl	Mdm2 MdmX PPI 71.5 | Mdm2-MdmX conf 64.8 | Full FLuc ctr 89.6
Cc1[nH]c2ccc3ncccc3c2c1C	none
O=C(COc1ccccc1)Nc1nc(-c2ccncc2)cs1	none
CCOc1ccc(OCCCC(=O)N2CCN(S(=O)(=O)c3ccccc3C#N)CC2)cc1	none (no result: Calb FLC, SKKanGAS inh, T cruzi inh)
COc1ccc(/C=N/OC/C(O)=C(\C#N)c2nc3ccccc3[nH]2)cc1OC	Mdm2 MdmX PPI 73 | Mdm2-MdmX conf inactive
Cc1ccc(NC(=S)N=Nc2c(O)n(C)c3ccc(S(=O)(=O)N4CCOCC4)cc23)cc1	none (no result: Beta cell apopt, Mdm2 MdmX PPI, CSC inhib)
COc1ncnc(-c2ccccc2)c1-c1ccccc1	none
Cc1ccc(NC(=O)CCN2C(=O)NC3(CCCC3)C2=O)c(C)c1	none (no result: Beta cell apopt, Calb FLC, CSC inhib, SKKanGAS inh, T cruzi inh)
Brc1ccc(C2=Nn3c(nnc3-c3n[nH]c4c3CCC4)SC2)cc1	Mdm2 MdmX PPI 80.2 | Mdm2-MdmX conf 79.5 | Full FLuc ctr 72.5
CC(=O)N1CCN(C(=O)c2ccc(NS(=O)(=O)c3ccc4c(c3)OCCO4)cc2)CC1	none
O=C(CCCN1C(=O)/C(=C\c2cccs2)SC1=S)Nc1ccc(O)cc1	Mdm2 MdmX PPI 77.8 (no result: CSC inhib) | Mdm2-MdmX conf 70.9 | Full FLuc ctr inactive
CS(=O)(=O)N(CC(=O)NC1CCCCC1)Cc1ccc(F)cc1	none
Fc1ccc(Nc2nc(N3CCOCC3)c3ccccc3n2)cc1	Mdm2 MdmX PPI 51.6 (no result: CSC inhib) | Mdm2-MdmX conf inactive
CCN1C(=O)[C@H]2[C@@H](c3ccc(OC)cc3)N3C(=O)CN(CCOC)C(=O)[C@@]3(C)[C@H]2C1=O	none
O=C(CSc1ccccc1F)NNC(=O)c1ccncc1	none (no result: Calb FLC, SKKanGAS inh, T cruzi inh)
CSc1cccc(CN2CCC(n3nccc3NC(=O)C3CC3)CC2)c1	none (no result: Beta cell apopt, CSC inhib)
Cc1ccc(S(=O)(=O)N2CCCCC2C)cc1[N+](=O)[O-] (stereo not drawn)	none
Cc1ccc2cc(C(c3nnnn3C3CCCC3)N(Cc3cccnc3)Cc3ccco3)c(=O)[nH]c2c1 (stereo not drawn)	none
COc1ccc(S(=O)(=O)n2cccc2)c(OC)c1	none
CCc1ccc(-c2nc(CS(=O)CC(=O)NC3CCCCCC3)c(C)o2)cc1 (stereo not drawn)	none
CC(=O)c1c(O)cc(=O)oc1-c1ccc(C)cc1	none (no result: Beta cell apopt)
CCN(CC)C(=O)[C@H]1C[C@H](CC(=O)NCC23CC4CC(CC(C4)C2)C3)C(=O)N2CCc3c([nH]c4cc(-c5ccco5)ccc34)[C@]12C	Mdm2 MdmX PPI 84 (no result: Beta cell apopt, Calb FLC, CSC inhib, SKKanGAS inh, T cruzi inh) | Mdm2-MdmX conf 56 | Full FLuc ctr 71
CCOC(=O)c1ccc(NC(=O)c2c(N)n(Cc3ccccc3)c(=O)[nH]c2=O)cc1	Mdm2 MdmX PPI 96 | Mdm2-MdmX conf inactive
CCN1C(=O)/C(=C/c2nc3ccccc3c(=O)n2-c2ccc(C)cc2)c2ccccc21	Mdm2 MdmX PPI 83, T cruzi inh 74 | Mdm2-MdmX conf 62 | Full FLuc ctr 86
CCOC(=O)c1ccccc1NC(=O)C1CSC2(C)CCC(=O)N12 (stereo not drawn)	none (no result: Beta cell apopt)
Cc1cc(=O)oc2cc(OCC(=O)Nc3nnc(C(C)C)s3)ccc12	none
COc1ccc(CCNC(=O)c2ccc(Cl)c(S(=O)(=O)N3CCCC3)c2)cc1	none (no result: Beta cell apopt, Calb FLC, CSC inhib, SKKanGAS inh, T cruzi inh)
C=CCn1cc(CN2CCC(C(=O)Nc3cccc(-c4cccc(Cl)c4)c3)CC2)c(C)n1	Mdm2 MdmX PPI 81 | Mdm2-MdmX conf inactive
CC(C)(C)c1ccc(Cn2c(=N)n(CC(O)c3ccco3)c3ccccc32)cc1 (stereo not drawn)	Mdm2 MdmX PPI 97.6, T cruzi inh 60.0 | Mdm2-MdmX conf 83.8 | Full FLuc ctr 39.6
O=C(c1ccc2c(=O)n3c(nc2c1)CCCCC3)N1CCN(C(c2ccccc2)c2ccccc2)CC1	Mdm2 MdmX PPI 63.1 | Mdm2-MdmX conf inactive
CCN(CC)S(=O)(=O)c1ccc(N2CCCC2)c(NC(=O)C2CSC3(C)CCC(=O)N23)c1 (stereo not drawn)	none
CCOC(=O)C1=C(N)n2c(s/c(=C\c3cccs3)c2=O)=C(C(=O)OCC)C1c1cccs1 (stereo not drawn)	Mdm2 MdmX PPI 61.7 | Mdm2-MdmX conf 50.3 | Full FLuc ctr 79.3
CNc1nc(NCc2ccccc2)c2ccccc2n1	Mdm2 MdmX PPI 65.6 | Mdm2-MdmX conf inactive
CN(C)CCNc1nc2sc3c(c2c(=O)n1CCc1ccccc1)CCCCC3	Mdm2 MdmX PPI 76.4, CSC inhib 105.7, T cruzi inh 58.5 | Mdm2-MdmX conf inactive
Cc1ccc(OCC(=O)NNc2c3ccccc3nc3ccccc23)cc1	Mdm2 MdmX PPI 56 | Mdm2-MdmX conf inactive
CCN(C(=O)C(C)Sc1ccc(S(=O)(=O)N2CCOCC2)cn1)c1ccccc1 (stereo not drawn)	none (no result: Calb FLC, SKKanGAS inh, T cruzi inh)
CN(C)CCCNc1c2ccccc2nc2ccccc12	Beta cell apopt 108.7, Mdm2 MdmX PPI 100.3, CSC inhib 130.8, T cruzi inh 67.7 | Mdm2-MdmX conf 99.7 | Full FLuc ctr 51.5
CCCNC(=O)c1ccccc1NS(=O)(=O)c1ccc(OC)c(OC)c1	none
CCn1c(Cl)c(C=O)s/c1=N\S(=O)(=O)c1ccccc1	Beta cell apopt 117, Mdm2 MdmX PPI 100, CSC inhib inconclusive, T cruzi inh 55 | Mdm2-MdmX conf 98 | Full FLuc ctr 51
O=C(Nc1ccc(Br)cc1)NC1CCCCCCC1	none
CCN(CC)S(=O)(=O)c1cccc(NC(=O)Nc2cccc(C(F)(F)F)c2)c1	Beta cell apopt 112.1, Mdm2 MdmX PPI 68.1, CSC inhib 102.9 | Mdm2-MdmX conf 93.2 | Full FLuc ctr 52.1
Cc1ccsc1CNc1ncnc2ccc(-c3c(C)noc3C)cc12	Mdm2 MdmX PPI 94.1 (no result: Calb FLC, SKKanGAS inh, T cruzi inh) | Mdm2-MdmX conf 69.0 | Full FLuc ctr 52.0
COc1ccc(NC(C)C(=O)N/N=C/c2c(O)ccc3ccccc23)cc1 (stereo not drawn)	Mdm2 MdmX PPI 65.0, SKKanGAS inh 96.8 | Mdm2-MdmX conf 56.0 | Full FLuc ctr 39.1
COc1ccc(CC(=O)NCC2CCCN(Cc3cccc(C(F)(F)F)c3)C2)cc1 (stereo not drawn)	none (no result: Beta cell apopt)
COc1ccccc1N1CCN(c2ccnc3cc(Cl)ccc23)CC1	Mdm2 MdmX PPI 56 | Mdm2-MdmX conf 64 | Full FLuc ctr 55
O=[N+]([O-])c1cc(S(=O)(=O)Nc2cccc(Cl)c2)ccc1N/N=C/c1ccc(N2CCOCC2)cc1	Mdm2 MdmX PPI 84 | Mdm2-MdmX conf inactive
CCC(=O)c1ccccc1OCCCN1CCC(Cc2ccccc2)CC1	none
COc1ccc(C(=O)c2ccc(N(C)C)cc2)c(OC)c1	Mdm2 MdmX PPI 61.7 | Mdm2-MdmX conf 47.6 | Full FLuc ctr 36.9
Nc1ncc(-c2ccccc2)c(-c2ccc(O)cc2O)n1	Mdm2 MdmX PPI 61 | Mdm2-MdmX conf inactive
O=C(CN1CCN(c2ccccc2)CC1)Nc1cccc([N+](=O)[O-])c1	none (no result: Beta cell apopt)
